Results published in ChEMBL document CHEMBL2424622, “Development of amino-pyrimidine inhibitors of c-Jun N-terminal kinase (JNK): kinase profiling guided optimization of a 1,2,3-benzotriazole lead” (Bioorg Med Chem Lett, 2013).

What was measured:
[1] = biological target: T1, Serine/threonine-protein kinase LATS2 (Homo sapiens) (UniProt Q9NRM7); assay: Competitive binding affinity to LATS2 (unknown origin) at 10 uM in presence of ATP relative to control
T1 sequence (whole entry): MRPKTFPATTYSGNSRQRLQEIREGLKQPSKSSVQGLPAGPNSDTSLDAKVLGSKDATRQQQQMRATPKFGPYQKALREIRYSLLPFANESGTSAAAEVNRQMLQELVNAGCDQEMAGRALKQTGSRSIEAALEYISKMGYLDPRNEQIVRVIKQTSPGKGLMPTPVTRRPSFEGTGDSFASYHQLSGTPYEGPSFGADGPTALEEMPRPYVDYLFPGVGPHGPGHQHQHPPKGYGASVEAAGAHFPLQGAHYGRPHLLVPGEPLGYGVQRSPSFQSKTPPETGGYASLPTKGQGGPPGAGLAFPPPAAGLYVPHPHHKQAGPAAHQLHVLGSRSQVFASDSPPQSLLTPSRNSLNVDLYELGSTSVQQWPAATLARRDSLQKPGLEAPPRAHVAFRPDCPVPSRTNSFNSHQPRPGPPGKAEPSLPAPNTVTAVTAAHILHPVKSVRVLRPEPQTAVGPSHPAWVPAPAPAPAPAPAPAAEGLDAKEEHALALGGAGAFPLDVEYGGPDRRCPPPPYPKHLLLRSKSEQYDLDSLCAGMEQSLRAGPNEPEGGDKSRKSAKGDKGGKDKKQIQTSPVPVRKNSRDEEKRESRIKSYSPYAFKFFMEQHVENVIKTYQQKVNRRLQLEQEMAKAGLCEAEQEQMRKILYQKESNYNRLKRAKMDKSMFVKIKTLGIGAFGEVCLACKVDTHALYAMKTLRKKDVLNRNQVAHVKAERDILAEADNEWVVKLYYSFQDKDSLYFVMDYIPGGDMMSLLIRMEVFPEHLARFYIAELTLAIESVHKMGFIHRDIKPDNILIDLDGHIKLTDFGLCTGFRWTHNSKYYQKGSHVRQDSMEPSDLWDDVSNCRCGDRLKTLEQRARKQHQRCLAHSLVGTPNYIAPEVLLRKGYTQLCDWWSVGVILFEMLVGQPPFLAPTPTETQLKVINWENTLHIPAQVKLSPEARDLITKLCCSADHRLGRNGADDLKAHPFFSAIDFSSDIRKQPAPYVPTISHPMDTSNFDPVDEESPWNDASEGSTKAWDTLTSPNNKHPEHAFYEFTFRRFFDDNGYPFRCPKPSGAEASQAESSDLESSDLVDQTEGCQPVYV

[2] = biological target: Myosin-IIIa (Homo sapiens) (UniProt Q8NEV4); assay: Competitive binding affinity to MYO3A (unknown origin) at 10 uM in presence of ATP relative to control
[3] = tested on: Epidermal growth factor receptor (Homo sapiens), P00533 [G719C]; assay: Competitive binding affinity to EGFR G719C mutant (unknown origin) at 10 uM in presence of ATP relative to control
Outline: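 In vitro ATP-site competition binding assay, part of profiling against a diverse panel of 128 kinases. Each compound was tested at a single concentration of 10 µM. Kinome selectivity was summarized as S15 selectivity scores.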

[4] = biological target: T2, Serine/threonine-protein kinase DCLK2 (Homo sapiens) (UniProt Q8N568); assay: Competitive binding affinity to DCAMKL2 (unknown origin) at 10 uM in presence of ATP relative to control
T2 sequence (whole entry): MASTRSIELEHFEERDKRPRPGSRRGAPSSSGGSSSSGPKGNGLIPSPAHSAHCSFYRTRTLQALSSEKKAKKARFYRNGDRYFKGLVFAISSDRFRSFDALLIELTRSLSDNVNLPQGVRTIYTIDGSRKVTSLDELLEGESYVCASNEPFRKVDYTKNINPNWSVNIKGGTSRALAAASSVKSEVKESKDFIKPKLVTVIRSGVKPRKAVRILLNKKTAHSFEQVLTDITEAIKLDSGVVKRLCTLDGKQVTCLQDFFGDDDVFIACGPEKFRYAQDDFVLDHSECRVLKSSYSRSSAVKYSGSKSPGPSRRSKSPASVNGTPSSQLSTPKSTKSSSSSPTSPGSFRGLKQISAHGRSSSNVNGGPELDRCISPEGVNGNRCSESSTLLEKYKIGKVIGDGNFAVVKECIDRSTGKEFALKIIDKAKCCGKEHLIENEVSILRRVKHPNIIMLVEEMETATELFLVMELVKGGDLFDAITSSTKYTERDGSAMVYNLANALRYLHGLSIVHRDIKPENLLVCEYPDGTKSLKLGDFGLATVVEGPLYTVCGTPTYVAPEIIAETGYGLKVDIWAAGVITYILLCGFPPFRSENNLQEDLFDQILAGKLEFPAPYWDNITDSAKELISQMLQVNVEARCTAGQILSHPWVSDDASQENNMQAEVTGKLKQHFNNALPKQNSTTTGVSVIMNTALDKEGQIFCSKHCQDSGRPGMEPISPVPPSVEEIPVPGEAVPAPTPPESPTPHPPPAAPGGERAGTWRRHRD

Measured: inhibition

Chain of Myosin-IIIa (Homo sapiens) (Q8NEV4 whole entry): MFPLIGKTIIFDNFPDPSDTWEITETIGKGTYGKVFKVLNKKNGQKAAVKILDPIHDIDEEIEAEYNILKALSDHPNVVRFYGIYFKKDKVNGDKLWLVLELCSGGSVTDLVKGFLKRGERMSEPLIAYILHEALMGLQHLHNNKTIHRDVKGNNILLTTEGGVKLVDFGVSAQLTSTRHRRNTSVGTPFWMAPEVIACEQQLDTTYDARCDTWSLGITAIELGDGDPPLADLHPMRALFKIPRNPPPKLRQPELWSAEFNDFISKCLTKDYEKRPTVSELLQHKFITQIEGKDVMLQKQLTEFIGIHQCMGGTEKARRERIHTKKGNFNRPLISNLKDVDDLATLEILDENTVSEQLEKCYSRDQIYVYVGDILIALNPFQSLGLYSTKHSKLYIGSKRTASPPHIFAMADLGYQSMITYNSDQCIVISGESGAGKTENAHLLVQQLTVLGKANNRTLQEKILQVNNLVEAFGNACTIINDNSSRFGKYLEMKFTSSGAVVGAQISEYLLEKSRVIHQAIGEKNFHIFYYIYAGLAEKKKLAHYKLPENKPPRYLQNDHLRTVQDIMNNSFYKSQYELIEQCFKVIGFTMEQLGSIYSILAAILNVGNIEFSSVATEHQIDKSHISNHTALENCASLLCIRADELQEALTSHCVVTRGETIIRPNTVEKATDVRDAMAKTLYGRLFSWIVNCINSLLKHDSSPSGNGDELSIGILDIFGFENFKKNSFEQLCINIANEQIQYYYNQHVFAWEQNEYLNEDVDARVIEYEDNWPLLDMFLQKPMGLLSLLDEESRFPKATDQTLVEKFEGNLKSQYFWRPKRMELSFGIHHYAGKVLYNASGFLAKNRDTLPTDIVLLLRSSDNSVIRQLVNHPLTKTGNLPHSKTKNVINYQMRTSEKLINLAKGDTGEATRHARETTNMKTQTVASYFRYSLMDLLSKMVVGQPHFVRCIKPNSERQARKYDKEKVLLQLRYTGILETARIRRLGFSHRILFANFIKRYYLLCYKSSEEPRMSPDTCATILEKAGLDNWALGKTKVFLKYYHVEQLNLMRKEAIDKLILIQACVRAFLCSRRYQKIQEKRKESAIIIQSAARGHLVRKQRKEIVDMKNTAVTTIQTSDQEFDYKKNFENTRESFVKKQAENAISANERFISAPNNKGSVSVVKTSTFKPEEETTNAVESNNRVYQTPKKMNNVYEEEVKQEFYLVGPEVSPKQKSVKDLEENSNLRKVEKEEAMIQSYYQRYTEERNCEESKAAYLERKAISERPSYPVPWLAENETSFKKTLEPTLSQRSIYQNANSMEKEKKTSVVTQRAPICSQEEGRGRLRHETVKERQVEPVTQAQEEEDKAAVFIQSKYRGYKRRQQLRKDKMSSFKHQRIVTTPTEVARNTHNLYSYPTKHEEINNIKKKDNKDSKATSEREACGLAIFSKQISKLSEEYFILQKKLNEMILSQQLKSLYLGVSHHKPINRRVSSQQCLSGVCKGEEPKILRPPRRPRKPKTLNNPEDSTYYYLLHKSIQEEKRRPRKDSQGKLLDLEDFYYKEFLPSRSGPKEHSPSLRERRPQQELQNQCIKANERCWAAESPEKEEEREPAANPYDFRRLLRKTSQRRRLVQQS
Chain of Epidermal growth factor receptor (Homo sapiens), P00533 [G719C] (P00533 whole entry G719C): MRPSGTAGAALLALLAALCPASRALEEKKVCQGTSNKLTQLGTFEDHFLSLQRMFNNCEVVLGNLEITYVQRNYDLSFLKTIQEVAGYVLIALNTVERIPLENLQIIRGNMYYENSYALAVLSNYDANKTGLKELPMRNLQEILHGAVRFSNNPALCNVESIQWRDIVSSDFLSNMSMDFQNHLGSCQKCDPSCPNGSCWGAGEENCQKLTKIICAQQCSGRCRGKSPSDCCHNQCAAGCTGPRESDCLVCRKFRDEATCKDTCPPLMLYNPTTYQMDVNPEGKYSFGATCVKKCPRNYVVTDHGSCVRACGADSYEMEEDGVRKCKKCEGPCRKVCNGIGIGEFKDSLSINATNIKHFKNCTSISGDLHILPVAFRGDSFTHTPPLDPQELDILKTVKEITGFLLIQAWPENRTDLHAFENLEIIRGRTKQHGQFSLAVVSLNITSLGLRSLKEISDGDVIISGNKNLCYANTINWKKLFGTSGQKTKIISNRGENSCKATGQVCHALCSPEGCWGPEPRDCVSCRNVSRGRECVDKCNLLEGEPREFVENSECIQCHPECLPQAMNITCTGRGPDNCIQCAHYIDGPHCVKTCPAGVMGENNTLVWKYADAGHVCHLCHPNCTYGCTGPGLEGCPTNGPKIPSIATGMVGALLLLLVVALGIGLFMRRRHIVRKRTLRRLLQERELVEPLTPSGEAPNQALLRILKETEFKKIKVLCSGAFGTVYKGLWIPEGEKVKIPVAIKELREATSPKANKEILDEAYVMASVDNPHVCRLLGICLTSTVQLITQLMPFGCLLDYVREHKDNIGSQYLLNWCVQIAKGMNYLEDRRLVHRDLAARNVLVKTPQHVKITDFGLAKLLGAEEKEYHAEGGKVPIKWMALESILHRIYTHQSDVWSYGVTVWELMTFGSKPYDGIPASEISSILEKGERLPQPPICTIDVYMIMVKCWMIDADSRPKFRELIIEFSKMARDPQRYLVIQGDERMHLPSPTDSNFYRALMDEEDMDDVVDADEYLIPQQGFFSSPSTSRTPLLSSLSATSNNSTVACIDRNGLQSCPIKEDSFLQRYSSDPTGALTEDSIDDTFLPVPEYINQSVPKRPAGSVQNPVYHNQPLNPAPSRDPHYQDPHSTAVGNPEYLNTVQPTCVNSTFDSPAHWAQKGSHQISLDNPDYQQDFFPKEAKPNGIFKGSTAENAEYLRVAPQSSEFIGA

O[C@H]1CC[C@H](Nc2nccc(-n3ccc4ccccc43)n2)CC1
< 50%: all assays above

O[C@H]1CC[C@H](Nc2nccc(-n3nnc4ccccc43)n2)CC1
< 50%: all assays above

O[C@H]1CC[C@H](Nc2nccc(-n3ncc4ccccc43)n2)CC1
< 50%: all assays above

O[C@H]1CC[C@H](Nc2nccc(-c3n[nH]c4ccccc34)n2)CC1
< 50%: [3]
